proCasp7 act: activates human procaspase-7, counter-screen for procaspase-3 activators. recombinant procaspase-7, Ac-DEVD-pNA absorbance 405 nm; D23A/D198A/D206A triple mutant, cannot self-cleave; scale: DMSO 0, 5 µM enzyme 100. activation, % at 8.5 µM. 330,000 compounds, 0.093% hits. AID 463210;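 active = percent activation above the screen-wide mean plus 3 SD, cut at about 25% in these data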
Target sequence (P55210 whole entry D23A/D198A/D206A): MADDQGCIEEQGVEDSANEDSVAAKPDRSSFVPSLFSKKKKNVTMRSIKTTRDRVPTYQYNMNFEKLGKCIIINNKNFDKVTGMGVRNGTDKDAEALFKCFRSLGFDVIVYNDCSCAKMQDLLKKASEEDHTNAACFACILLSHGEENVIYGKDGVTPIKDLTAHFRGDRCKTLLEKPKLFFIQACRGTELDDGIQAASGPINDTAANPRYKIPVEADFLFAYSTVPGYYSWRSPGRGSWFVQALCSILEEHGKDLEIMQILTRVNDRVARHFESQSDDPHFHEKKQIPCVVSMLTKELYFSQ
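Assay system: Uncleavable procaspase-7 mutant enzyme | Input: 2 µM procaspase-7 mutant as dispensed | Timing: 1 h compound preincubation, 2 h substrate cleavage, 25 °C | Repeats: One well per compound | Control set: DMSO wells as 0%, DMSO with 5 µM added PC-7 as 100% | Technique: Epi-absorbance of released pNA at 405 nm, two timepoints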
GRK2 aptamer HTS: human GRK2 inhibition via aptamer displacement; P25098; bead flow cytometry, FAM-aptamer displacement from GRK2; inhibition of aptamer binding, % at 10 µM; 330,000 compounds, 0.59% hits;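 active = inhibition of aptamer binding above 40%, roughly 3 SD of noise, on plates passing a quality check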;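 also: median bead fluorescence of bound FAM aptamer so fluorescent compounds give negative values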
CaV13 FRET inh: Disruptors of the CACNA1D IQ motif to Ca2+-dependent inactivation inhibitor domain association, primary screening, Förster resonance energy transfer in intact living …; 340,000 compounds, 0.098% hits; HEK cells, CFP/YFP FRET ICDI-IQ, plate reader, 10 min; percent FRET-ratio fall versus neutral wells; inhibition, % at 12.3 µM; AID 743397;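 active = mean replicate inhibition of at least 30% and at least 1% of replicates passing that level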;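 also: 0% = median of the neutral control wells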
procasp3 activ: procaspase-3 (human) activation. P42574. recombinant procaspase-3 D3A, Ac-DEVD-pNA absorbance 405 nm. activation, % at 8.5 µM. 330,000 compounds, 0.11% hits;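 active = activation above the mean of all tested compounds plus 3 SD, cut at about 21% in these data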;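 also: 0% = DMSO alone and 100% = DMSO wells spiked with extra 5 µM PC-3 D3A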
Target sequence (P42574 whole entry D9A/D28A/D175A): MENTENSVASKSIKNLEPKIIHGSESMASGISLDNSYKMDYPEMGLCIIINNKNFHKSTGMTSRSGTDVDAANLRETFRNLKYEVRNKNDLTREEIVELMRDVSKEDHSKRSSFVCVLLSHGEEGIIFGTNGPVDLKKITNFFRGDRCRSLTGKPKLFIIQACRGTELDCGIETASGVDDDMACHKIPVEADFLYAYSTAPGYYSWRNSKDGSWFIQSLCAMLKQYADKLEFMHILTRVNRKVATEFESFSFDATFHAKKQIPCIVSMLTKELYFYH
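Technique: 405 nm absorbance of p-nitroaniline, reads at 0 and 120 min; Test system: Procaspase-3 D3A mutant; Incubation: 1 h enzyme-compound preincubation, then 2 h substrate reaction, 25 °C; Repeats: singlicate, each compound tested once; Benchmarks: low control DMSO wells, high control DMSO plus 5 µM PC-3 D3A.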
aDG glyco up: increases alpha dystroglycan glycosylation. Pro5-aDG cells, alpha-DG glycosylation AlphaScreen (IIH6); 0% Pro5, 100% B10-LARGE cell signal. activation, % at 10 µM. 360,000 compounds, 0.22% hits. AID 624168;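 active = activation of at least 8% versus controls, or a plate z-score of at least 8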;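 also: Pro5 are CHO cells carrying HIG-tagged alpha-DG that lacks glycosylation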
T cell HTS: T cell immune modulation candidate; 2C CD8+ T cell-vesicle binding, flow cytometry; hits give low values; response (vesicle binding), % at 7 µM; 330,000 compounds, 0.068% hits; AID 2052;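 active = response, share of CD8 T cells binding vesicles, and their 90th percentile fluorescence all below set limits, cut at about 80% in these data, passing the limit was not always enough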;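 also: values below 100% mean blocked vesicle binding to the CD8+ T cells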
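Also added: QL9-peptide-loaded Drosophila micro-vesicles bearing Ld, ICAM-1 and B7-1; Test system: purified 2C TCR transgenic mouse naive CD8+ T cells; Measured by: cytometric PE anti-B7-1 and Alexa647 anti-CD8 signals after 1% paraformaldehyde fixation; Timing: binding step 1.5 h, 37 °C, antibody labelling 20 min, ice.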
Active calls of the source: *; ! = not active in a repeat. Only some compounds are listed: those with a hit (about 1.1% of all), similar ones and a draw of the others.

Screening CCc1cc2c(nc1CC)CCCN2S(=O)(=O)c1cccs1 returned CaV13 FRET inh -11.
`O=C(N/N=C/c1cn(Cc2cccc(F)c2)c2ccccc12)c1cc(O)cc(O)c1` gave GRK2 aptamer HTS 89*, CaV13 FRET inh -9, aDG glyco up 0 and T cell HTS 324.
CCOC(=O)C1CCCN(C(=O)c2ccc(OCC)cc2)C1 (stereo not drawn) was read as proCasp7 act -2, GRK2 aptamer HTS 0, CaV13 FRET inh -6, procasp3 activ 2, aDG glyco up 0 and T cell HTS 307.
For Cc1csc2nc(COC(=O)c3ccc(Cl)c([N+](=O)[O-])c3)cc(=O)n12 the results were proCasp7 act 9, GRK2 aptamer HTS 4, CaV13 FRET inh -18, procasp3 activ 8, aDG glyco up 0 and T cell HTS 585.
`CCN(CC)CCCNc1nc(C)cc(COC)c1C#N` gave proCasp7 act -5, GRK2 aptamer HTS 0, CaV13 FRET inh 45*, procasp3 activ -4, aDG glyco up 0 and T cell HTS 130.
CCOC(=O)CC1C(=O)NCCN1C(=O)c1ccc(Cl)c(Cl)c1 (stereo not drawn) was read as proCasp7 act 12, GRK2 aptamer HTS 3, CaV13 FRET inh -4, procasp3 activ 3, aDG glyco up 0 and T cell HTS 294.
`C=CCCC1CN(Cc2ccc(OC)cc2)S(=O)(=O)c2c(F)cccc2O1` (stereo not drawn) gave CaV13 FRET inh -5.
For O=C(Nc1ccccc1Cl)Oc1ccc(Cl)cc1Cl the results were proCasp7 act -10, GRK2 aptamer HTS 1, CaV13 FRET inh -3, procasp3 activ 0, aDG glyco up 0 and T cell HTS 27*.
O=c1c2cccnc2[nH]c(=S)n1CCC1=CCCCC1 was read as proCasp7 act 6, GRK2 aptamer HTS 70*, CaV13 FRET inh -4, procasp3 activ 6, aDG glyco up 0 and T cell HTS 312.
For CCOc1cc(CNc2ncn[nH]2)ccc1OCC(=O)NC(C)(C)C the results were proCasp7 act 3, GRK2 aptamer HTS 0, CaV13 FRET inh -7, procasp3 activ 7, aDG glyco up 0 and T cell HTS 296.
Screening CCCCNC(=O)C[C@H]1C[C@@]2(C(=O)OC)C(=C[C@H](COCc3ccccc3)O[C@@H]2C)N(CCC2=CCCCC2)C1=O returned CaV13 FRET inh -6.
Screening CCC(C)(O)c1cnc(CC(C)C)c(=O)n1O (stereo not drawn) returned aDG glyco up 0.
CCOC(=O)N1CCN(c2ncnc3c2[nH]c2ccc(F)cc23)CC1 was read as proCasp7 act -3, GRK2 aptamer HTS 2, CaV13 FRET inh -6, procasp3 activ -3, aDG glyco up 5.9* and T cell HTS 155.
`CC(C)NC(=O)N(C)C[C@H]1Oc2ccc(NS(=O)(=O)c3ccccc3)cc2C(=O)N([C@H](C)CO)C[C@H]1C` gave proCasp7 act 16, GRK2 aptamer HTS 2, CaV13 FRET inh -4, procasp3 activ -3, aDG glyco up 0 and T cell HTS 62*.
Screening O=C(N/N=C/c1ccc([N+](=O)[O-])s1)c1ccncc1 returned proCasp7 act -8, GRK2 aptamer HTS 4, procasp3 activ -5, aDG glyco up 12* and T cell HTS 989.
O=C(c1ccccc1)c1ccc(Cn2cc(-c3ccccc3)nn2)cc1 was read as proCasp7 act 0, GRK2 aptamer HTS 1, CaV13 FRET inh -10, procasp3 activ 3, aDG glyco up 4.5* and T cell HTS 300.
For CCNc1nc(NCC)n2c(SCC(=O)Nc3ccc(OC(F)F)cc3)nnc2n1 the results were CaV13 FRET inh -6 and aDG glyco up 0.
`CCNC1=C(Cl)C(=O)c2ccccc2C1=O` gave proCasp7 act -7, GRK2 aptamer HTS 0, CaV13 FRET inh -6, procasp3 activ -4, aDG glyco up 12* and T cell HTS 201.
`Cc1nc(Cl)c(C(=O)NC(=O)NCc2ccccc2)c(C)c1Cl` gave proCasp7 act 11, GRK2 aptamer HTS 18, CaV13 FRET inh -4, procasp3 activ 2, aDG glyco up 0 and T cell HTS 0.0*.
Screening O=c1c2ccccc2sn1-c1ccc(Cl)cc1Cl returned CaV13 FRET inh -4 and aDG glyco up 0.
Screening CN(C)CCCN(C(=O)c1ccc([N+](=O)[O-])o1)c1nc2cc3c(cc2s1)OCO3 returned proCasp7 act 4, GRK2 aptamer HTS 55*, CaV13 FRET inh -5, procasp3 activ 4, aDG glyco up 0 and T cell HTS 15.
`O=C(NCCCn1ccnc1)/C(=C\c1cccnc1)NC(=O)c1cccc(Br)c1` gave proCasp7 act -11, GRK2 aptamer HTS 66*, CaV13 FRET inh -3, procasp3 activ 0, aDG glyco up 0 and T cell HTS 462.
CCN(CC)S(=O)(=O)c1ccc2c3c(cccc13)C(=O)N2 was read as proCasp7 act -2, GRK2 aptamer HTS 0, CaV13 FRET inh -5, procasp3 activ 1, aDG glyco up 0 and T cell HTS 0.0*.
C[C@H](CO)N1C[C@H](C)[C@@H](CN(C)C(=O)C2CC2)OCc2cn(nn2)CCCC1=O was read as CaV13 FRET inh -5.
For O=C(Cn1c(=O)n(-c2ccccc2)c(=O)c2sccc21)NCc1ccccc1 the results were proCasp7 act 6, GRK2 aptamer HTS 3, CaV13 FRET inh -7, procasp3 activ 7, aDG glyco up 0 and T cell HTS 247.
Screening CCOC(=O)C1CCCN(CCCc2ccccc2)C1 (stereo not drawn) returned proCasp7 act -1, GRK2 aptamer HTS 3, CaV13 FRET inh 38*!, procasp3 activ 2, aDG glyco up 0 and T cell HTS 220.
CC(C)c1ccc(NC(=S)NCc2cccs2)cc1 was read as proCasp7 act -3, GRK2 aptamer HTS 0, CaV13 FRET inh -4, procasp3 activ 0, aDG glyco up 0 and T cell HTS 481.
For N=c1n(CCN2CCCCC2)c2ccccc2n1CC(O)c1ccc(Cl)c(Cl)c1 (stereo not drawn) the results were proCasp7 act 1, GRK2 aptamer HTS 0, CaV13 FRET inh -5, procasp3 activ -6, aDG glyco up 0 and T cell HTS 375.
Screening Cc1c(NC(=O)Nc2ccc([N+](=O)[O-])cc2)c(=O)n(-c2ccccc2)n1C returned proCasp7 act 5, GRK2 aptamer HTS 0, CaV13 FRET inh -19, procasp3 activ 8, aDG glyco up 0 and T cell HTS 171.

Screening results: PubChem BioAssay, several laboratories
